Reference: ChEMBL document CHEMBL4002606, “Discovery of FZU-03,010 as a self-assembling anticancer amphiphile for acute myeloid leukemia” (Bioorg Med Chem Lett, 2017)
Calls of active or inactive are those of the source. The rule behind the calls is not given here.

Key:
HL-60 [1] = assay: Growth inhibition of human HL60 cells at 5 uM after 48 hrs by MTT assay relative to control; format: functional; details: HL-60, 48 h, read-out: GI
HL-60 [2] = assay: Growth inhibition of human HL60 cells at 20 uM after 48 hrs by MTT assay relative to control; format: functional; details: HL-60, 48 h, read-out: GI
HL-60 [3] = assay: Growth inhibition of human HL60 cells at 1.25 uM after 48 hrs by MTT assay relative to control; format: functional; details: HL-60, 48 h, read-out: GI
HL-60 [4] = assay: Growth inhibition of human HL60 cells at 2.5 uM after 48 hrs by MTT assay relative to control; format: functional; details: HL-60, 48 h, read-out: GI
HL-60 [5] = assay: Growth inhibition of human HL60 cells at 0.63 uM after 48 hrs by MTT assay relative to control; format: functional; details: for inhibition of growth at 0.63 µM: HL-60, 48 h, read-out: GI
HL-60 [6] = assay: Growth inhibition of human HL60 cells at 40 uM after 48 hrs by MTT assay relative to control; format: functional; details: HL-60, 48 h, read-out: GI
HL-60 [7] = assay: Growth inhibition of human HL60 cells after 48 hrs by MTT assay; format: functional, cell-based; details: HL-60, 48 h
Method in brief: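 HL-60 human promyelocytic leukemia cells; proliferation inhibition of the cells measured and reported as IC50; values are mean ± SE of at least three independent experiments.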

HL-60 [8] = assay: Growth inhibition of human HL60 cells at 10 uM after 48 hrs by MTT assay relative to control; format: functional; details: HL-60, 48 h, read-out: GI
HL-60 [9] = assay: Induction of apoptosis in human HL60 cells assessed as necrotic cells at 10 uM after 24 hrs by Annexin V-PE/7AAD staining based flow cytometry (reference value: 1.08%); format: functional
HL-60 [10] = assay: Induction of apoptosis in human HL60 cells assessed as downregulation of Bcl2 expression up to 10 uM after 24 hrs by Western blot method; format: functional, cell-based
Method in brief: (§1)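 HL-60 cells treated at different concentrations; lysates probed with specific antibodies against procaspase-3, cleaved caspase-9, PARP, Bcl-2, phospho-P70S6K and phospho-Akt; actin used as loading control.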

HL-60 [11] = assay: Induction of apoptosis in human HL60 cells assessed as early apoptotic cells at 10 uM after 24 hrs by Annexin V-PE/7AAD staining based flow cytometry (reference value: 4.42%); format: functional
HL-60 [12] = assay: Induction of apoptosis in human HL60 cells assessed as downregulation of procaspase-3 expression after 24 hrs by Western blot method; format: functional, cell-based; method in brief: as §1
HL-60 [13] = assay: Induction of apoptosis in human HL60 cells assessed as late apoptotic cells at 10 uM after 24 hrs by Annexin V-PE/7AAD staining based flow cytometry (reference value: 3.64%); format: functional
HL-60 [14] = assay: Induction of apoptosis in human HL60 cells assessed as caspase-9 cleavage after 24 hrs by Western blot method; format: functional, cell-based; method in brief: as §1
HL-60 [15] = assay: Induction of apoptosis in human HL60 cells assessed as live cells at 10 uM after 24 hrs by Annexin V-PE/7AAD staining based flow cytometry (reference value: 90.9%); format: functional
Homo sapiens [16] = species on record: Homo sapiens; assay: Inhibition of PI3K in human HL60 cells assessed as reduction in Akt phosphorylation at Ser473-residue up to 10 uM after 24 hrs by Western blot method; format: cell-based; method in brief: as §1
[17] = molecular target: Serine/threonine-protein kinase mTOR (Homo sapiens) (UniProt P42345); assay: Inhibition of mTOR in human HL60 cells assessed as reduction in P70S6K phosphorylation at Thr389-residue up to 10 uM after 24 hrs by Western blot method; format: cell-based; method in brief: as §1
HL-60 [18] = assay: Induction of apoptosis in human HL60 cells assessed as PARP cleavage up to 10 uM after 24 hrs by Western blot method; format: functional, cell-based; method in brief: as §1
[19] = molecular target: Serine/threonine-protein kinase mTOR (Homo sapiens) (UniProt P42345); assay: Inhibition of mTOR in human HL60 cells assessed as reduction in P70S6K phosphorylation at Thr389-residue up to 4 uM after 24 hrs by Western blot method; format: cell-based; method in brief: as §1
Homo sapiens [20] = species on record: Homo sapiens; assay: Inhibition of PI3K in human HL60 cells assessed as reduction in Akt phosphorylation at Ser473-residue up to 4 uM after 24 hrs by Western blot method; format: cell-based; method in brief: as §1
[21] = Induction of nanoparticle formation in DMSO/deionized water after 25 days by dynamic light scattering assay
[22] = Induction of nanoparticle formation in DMSO/deionized water at 1.5 mg/ml
HL-60 [23] = assay: Induction of apoptosis in human HL60 cells assessed as PARP cleavage up to 4 uM after 24 hrs by Western blot method; format: functional, cell-based; method in brief: as §1
HL-60 [24] = assay: Induction of apoptosis in human HL60 cells assessed as downregulation of Bcl2 expression up to 4 uM after 24 hrs by Western blot method; format: functional, cell-based; method in brief: as §1

IC50 (HL-60 [7]) | Structure (SMILES) | inhibition of growth at 5 µM (HL-60 [1]) | inhibition of growth at 20 µM (HL-60 [2]) | inhibition of growth at 1.25 µM (HL-60 [3]) | inhibition of growth at 2.5 µM (HL-60 [4]) | inhibition of growth at 0.63 µM (HL-60 [5]) | inhibition of growth at 40 µM (HL-60 [6]) | inhibition of growth at 10 µM (HL-60 [8]) | Activity (HL-60 [12]) | Activity (HL-60 [14]) | other results
5.64 µM | CC(=O)NN/C=C1/C[C@]2(C)[C@H]3CC=C4[C@@H]5[C@@H](C)[C@H](C)CC[C@]5(C(=O)O)CC[C@@]4(C)[C@]3(C)CC[C@H]2C(C)(C)C1=O | 41.7% | 69.7% | 20.7% | 28.8% | 9.96% | 93.1% | 61.7% | – | – | –
5.44 µM | C[C@H]1[C@H](C)CC[C@]2(C(=O)O)CC[C@]3(C)C(=CC[C@@H]4[C@@]5(C)C/C(=C/O)C(=O)C(C)(C)[C@@H]5CC[C@]43C)[C@H]12 | 50.3% | 72.4% | 18.5% | 33.9% | 9.03% | 89.8% | 67% | – | – | –
6.26 µM | C[C@H]1[C@H](C)CC[C@]2(C(=O)O)CC[C@]3(C)C(=CC[C@@H]4[C@@]5(C)Cc6c[nH]nc6C(C)(C)[C@@H]5CC[C@]43C)[C@H]12 | 16.3% | 93.2% | 7.54% | 8.55% | 5.36% | 94.7% | 79.5% | Dose-dependent effect | Dose-dependent effect | Activity (HL-60 [9]): 0.231%; Activity (HL-60 [10]): Active; Activity (HL-60 [11]): 19.5%; Activity (HL-60 [13]): 3.98%; Activity (HL-60 [15]): 76.3%; inhibition (Homo sapiens [16]): Active; inhibition [17]: Active; Activity (HL-60 [18]): Active
> 40 µM | C=CCNc1nc2c(s1)C[C@]1(C)[C@H]3CC=C4[C@@H]5[C@@H](C)[C@H](C)CC[C@]5(C(=O)O)CC[C@@]4(C)[C@]3(C)CC[C@H]1C2(C)C | 13.4% | 34.7% | 0.33% | 4.73% | – | 49.8% | 20.3% | – | – | growth inhibition (GI) (HL-60 [5]): inactive
5.21 µM | C[C@H]1[C@H](C)CC[C@]2(C(=O)N(CCO)CCO)CC[C@]3(C)C(=CC[C@@H]4[C@@]5(C)Cc6cn[nH]c6C(C)(C)[C@@H]5CC[C@]43C)[C@H]12 | 64.8% | 94% | 2.47% | 19.3% | 3.54% | 93.6% | 86.8% | – | – | –
– | C[C@H]1[C@H](C)CC[C@]2(C(=O)N3CCNCC3)CC[C@]3(C)C(=CC[C@@H]4[C@@]5(C)Cc6cn[nH]c6C(C)(C)[C@@H]5CC[C@]43C)[C@H]12 | – | – | – | – | – | – | – | Dose-dependent effect | Dose-dependent effect | inhibition [19]: Active; inhibition (Homo sapiens [20]): Active; Activity [21]: Active; Activity [22]: Active; Activity (HL-60 [23]): Active; Activity (HL-60 [24]): Active
